Experimental findings from ChEMBL document CHEMBL1158072, “Antioxidative phenolics from the fresh leaves of Ternstroemia japonica” (J Nat Prod, 2006) are described below.

Test [1] deals with Kidney. As to the kind of experiment: Antioxidant activity assessed as inhibition of total reactive oxygen species generation in Wistar rat kidney by 2',7'-dichlorofluorescein based fluorescence spectroscopy. The test is classed as functional, tissue-based. The gist of the method: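 Rat kidney homogenate (postmicrosomal fraction) from freshly killed male Wistar rats, 150-200 g, mixed with samples in 10% EtOH (final 0.4%). DCHF-DA (12.5 mM, in EtOH, final 0.2%) added in 50 mM phosphate buffer pH 7.4 and incubated 37 °C for 30 min. DCF fluorescence read at ex 460/em 530 nm. Trolox positive control. IC50 reported as mean ± standard error, triplicate.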

Test [2] is described as follows: Antioxidant activity assessed as peroxynitrite scavenging activity by fluorescence spectroscopy. The test is classed as functional. The method in brief:
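Authentic peroxynitrite oxidation of dihydrorhodamine 123 (final 5 µM) in N2-purged buffer of 90 mM NaCl, 50 mM Na3PO4, 5 mM KCl and 100 µM DTPA, pH 7.4. Fluorescence read 5 min after treatment with and without ONOO- at ex 480/em 530 nm. Signal taken as final minus background. DL-penicillamine positive control. IC50 reported as mean ± standard error, n = 3.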

Test [3] can be described thus: Antioxidant activity assessed as inhibition of hydroxyl radical generation by fluorescence spectroscopy. The test is classed as functional. The gist of the method: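 Test samples in 10% EtOH (final 0.4%) added to 1 mM H2O2 plus 0.2 mM FeSO4 and incubated 37 °C for 5 min. Esterase-treated 2 µM DCHF-DA (in EtOH) then added and fluorescence followed for 30 min at ex 460/em 530 nm. Trolox positive control. IC50 reported as mean ± standard error of triplicate experiments.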

As a reminder, the IC50 is the point on the concentration scale where inhibition reaches its midpoint. `O=C(Cc1ccc(O)c(O)c1)O[C@H]1[C@H](OCCc2cc(O)c(O)cc2O)O[C@H](CO)[C@@H](O)[C@@H]1O`: the IC50 in test [1] was 45.4 µM; in test [2] it was 1.54 µM; in test [3], 4.21 µM.
The like results for `O=c1c(O[C@@H]2O[C@H](CO)[C@@H](O)[C@H](O)[C@H]2O[C@@H]2OC[C@@H](O)[C@H](O)[C@H]2O)c(-c2ccc(O[C@@H]3O[C@H](CO)[C@@H](O)[C@H](O)[C@H]3O)cc2)oc2cc(O)cc(O)c12` were, in that order, 82.2 µM, 13.5 µM and 5.28 µM.
On to `CC(C)(S)C(N)C(=O)O` (racemic) [DL-PENICILLAMINE], for which the IC50 in test [2] stood at 1.05 µM.
Regarding `O=c1c(O)c(-c2ccc(O)c(O)c2)oc2cc(O)cc(O)c12` [QUERCETIN], the IC50 stood at 29.1 µM in test [1], 1.38 µM in test [2] and 2.39 µM in test [3].
For `O=C(Cc1ccc(O)c(O)c1)O[C@H]1[C@H](OCCc2ccc(O)c(O)c2)O[C@H](CO)[C@@H](O)[C@@H]1O` [TERNSTROSIDE A], the IC50 in test [1] turned out to be 39.3 µM; in test [2], 1.69 µM; in test [3], 3.41 µM.
With `O=C(Cc1ccc(O)cc1)O[C@H]1[C@H](OCCc2ccc(O)c(O)c2)O[C@H](CO)[C@@H](O)[C@@H]1O` [TERNSTROSIDE B], the IC50 was found to be 62.5 µM in test [1], 2.36 µM in test [2] and 4.66 µM in test [3].
The like results for `O=C(Cc1ccc(O)c(O)c1)O[C@@H]1[C@@H](O)[C@H](OCCc2ccc(O)c(O)c2)O[C@H](CO)[C@H]1O` [TERNSTROSIDE C] were, in that order, 33.3 µM, 1.14 µM and 3.26 µM.
The like results for `O=C(Cc1ccc(O)c(O)c1)OC[C@H]1O[C@@H](OCCc2ccc(O)c(O)c2)[C@H](O)[C@@H](O)[C@@H]1O` [TERNSTROSIDE D] were, in that order, 66.9 µM, 3.85 µM and 6.5 µM.
`O=C(Cc1ccc(O)c(O)c1)O[C@H]1[C@H](OCCc2ccc(O)cc2)O[C@H](CO)[C@@H](O)[C@@H]1O` [TERNSTROSIDE E]: the figures for the IC50 in test [1], in test [2] and in test [3] were 55 µM, 2.56 µM and 4.72 µM, respectively.
On to `Cc1c(C)c2c(c(C)c1O)CCC(C)(C(=O)O)O2` (configuration not stated) [TROLOX], for which the figures for the IC50 in test [1] and in test [3] were 29.5 µM and 2.83 µM, respectively.
